Bioassay records as filed in PubChem.
Calpain2 inh: inhibitors of pig calpain II, primary screen, biochemical, fluorogenic peptide substrate, 1536-well. purified calpain II, 30 min. inhibition, % at 16 µM. 220,000 tested, 0.37% active. AID 1236, 2008;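 active means inhibition above about 50%, limit read from the data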
WT yeast gro inh: growth inhibition of WT strain, primary screen, mitochondrial fusion inhibitor project, WT and mutant strains, chemical genetic; mitochondrial fusion phenotypic screen; inhibition, % at 10 µM; 190,000 tested, 2.1% active; in the data active means inhibition above about 58%; tested in S. cerevisiae
PMI activator: activators of human PMI, primary screen, biochemical, fluorescence intensity, near-Km mannose 6-phosphate; Mannose-6-phosphate isomerase (Homo sapiens), P34949; purified human PMI, coupled resazurin fluorescence, 20 min; active compounds read high; 1 = vehicle control, 0 substrate-free wells; activation factor at 20 µM; 190,000 tested, 0.005% active;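 active means activation factor of 2 or more at 20 µM, relative to plate controls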
Target sequence (P34949 whole entry, looked up): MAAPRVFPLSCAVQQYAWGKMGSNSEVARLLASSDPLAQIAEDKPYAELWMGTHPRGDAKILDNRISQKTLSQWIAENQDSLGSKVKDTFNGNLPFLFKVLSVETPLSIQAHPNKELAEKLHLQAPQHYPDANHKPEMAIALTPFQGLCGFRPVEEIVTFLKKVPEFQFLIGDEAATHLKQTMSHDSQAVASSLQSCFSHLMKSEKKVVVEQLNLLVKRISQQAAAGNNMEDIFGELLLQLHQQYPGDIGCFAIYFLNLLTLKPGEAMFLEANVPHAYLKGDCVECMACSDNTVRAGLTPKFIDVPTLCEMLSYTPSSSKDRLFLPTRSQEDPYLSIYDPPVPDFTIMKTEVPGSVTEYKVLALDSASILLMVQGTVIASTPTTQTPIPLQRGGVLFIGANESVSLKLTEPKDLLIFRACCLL
Rad51 HR inh: human RAD51 strand exchange inhibitors, primary screen, biochemical, fluorescence | DNA repair protein RAD51 homolog 1 (Homo sapiens), Q06609 | hRad51 DNA strand exchange, fluorescence dequenching | inhibition, % at 10 µM | 200,000 tested, 0.085% active;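 active means inhibition above 40% at the single screening dose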;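 further: 0% = DMSO control wells and 100% = blanks with heterologous ssDNA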
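material = hRad51 filaments on single-stranded DNA | reagent = Donor/quencher-labelled 47-bp dsDNA substrate | compound = 10 µM final, single point | schedule = strand-exchange reaction 15 min at room temperature | measured by = fluorescein emission 520 nm, excitation 485 nm | read-out basis = % inhibition versus plate control and blank means | benchmarks = plate controls and plate blanks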
Lmaj promast: Leishmania major promastigote growth inhibition, primary screen | Leishmania major promastigotes, resazurin fluorescence viability | inhibition, % at 10 µM | 200,000 tested, 9% active | AID 1063, 2008; in the data active means inhibition above about 50%;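 further: promastigotes grown with compound for 44 hours at 28 °C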
PMI act hi M6P: human PMI activators, high substrate, primary screen, biochemical, fluorescence intensity, near-saturating mannose 6-phosphate | coupled PMI enzyme assay, resazurin fluorescence, 20 min; active compounds read high; 1 = untreated enzyme, 0 = substrate-free blank | activation factor at 20 µM | 190,000 tested, 0.34% active | AID 1216, 2008;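 active means activation factor of 2 or more at 20 µM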
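Technique: Diaphorase-driven resazurin-to-resorufin fluorescence, excitation 544, emission 590 nm | Assay system: Human PMI in coupled enzyme assay | Times: Enzyme reaction with compound 20 min at room temperature | Medium: HEPES-buffered pH 7.4 with magnesium and detergent | Reagent: Mannose-6-phosphate 1.0 mM (near-saturating) plus 0.22 mM NADP+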
An asterisk follows results filed as active; i = inactive; nt = not tested or not shown. Sampled rows, rich in hits. Any-hit rate of the full collection: about 9.8%.

SMILES | Calpain2 inh | WT yeast gro inh | PMI activator | Rad51 HR inh | Lmaj promast | PMI act hi M6P
Cc1ccnc(NC(=O)c2cccc(NS(=O)(=O)c3ccccc3C)c2)c1 | -18 | 20 | 0.9 | -1 | 91* | 1
CCN1C(=O)c2cccc3c(NC(=O)c4ccc(OC)c(OC)c4)ccc1c23 | -28 | -7 | 0.9 | -1 | 100* | 0.9
Cc1cccc(C(=O)N[C@H](C(=O)Nc2nc(C)cs2)C(C)C)c1 | 19 | -9 | 0.9 | -2 | 64* | 0.9
COC(=O)C(CCSC)NC(=O)C(NC(=O)C1CCC(C)CC1)C(C)C (stereo not drawn) | -7 | -31 | 1 | -3 | 69* | 1.1
CCOc1c2ccc(C(=O)NCC34CC5CC(CC(C5)C3)C4)cc2nn1CC | i | 9 | 0.9 | -13 | 86* | 0.9
Nc1nc(Nc2cccc(F)c2)nc2ccccc12 | -19 | 42 | 1.2 | 6 | 89* | 1.1
CC(C)CN=C(NS(=O)(=O)c1ccccc1)C(Cl)(Cl)Cl | -1 | 58 | 1.1 | 7 | 90* | 1
CC(C)NC(=S)N=Nc1c(O)[nH]c2ccc([N+](=O)[O-])cc12 | -26 | -6 | 0.9 | 3 | 8 | 0.7
Cc1c(Cl)cccc1NC(=S)NCCCN(C)C | 0 | -12 | 1 | 0 | 82* | 1
Cc1cc(Cl)ccc1OCc1nnc2n1CCCCC2 | 5 | 11 | 1 | -3 | 2 | 0.9
O=C1CCCC2=C1C(c1ccc(O)c(Br)c1)C1=C(CCCC1=O)N2c1ccccc1 | -95 | 3 | 1 | 6 | 44 | 0.9
CC(=O)Nc1ccc(NC(=O)CN(c2cc(Cl)ccc2Cl)S(C)(=O)=O)cc1 | 15 | -1 | 1.1 | nt | -1 | 1
COc1ccccc1NS(=O)(=O)c1cc(NC(=O)c2ccc3c(c2)OCCO3)ccc1C | -32 | 44 | 0.9 | -1 | 58* | 0.9
COc1ccc(/C=N/N2CCOCC2)cc1O | 10 | -8 | 1 | nt | -2 | 1
c1ccc(CSc2ccc(-c3cccnc3)nn2)cc1 | -4 | 6 | 1 | -2 | -5 | 0.9
CC(C)Nc1nnc(SCC(=O)Nc2ccc3c(c2)C(=O)c2ccccc2C3=O)s1 | -62 | 42 | 0.9 | -12 | 97* | 0.8
COc1ccc(OC)c(-c2csc(N(CC3CCCO3)C(=O)Cc3ccccc3)n2)c1 (stereo not drawn) | 7 | -7 | 0.8 | 0 | 3 | 0.9
N#C/C(=C\c1c[nH]c2ccccc12)C(=O)Nc1ncc(Cc2ccc(Cl)cc2Cl)s1 | -102 | 5 | 1 | -2 | 3 | 1
Cc1ccc(-c2ccc(/C=N/N=C3/NC(=O)C(CC(=O)O)S3)o2)c([N+](=O)[O-])c1 (stereo not drawn) | 28 | -6 | 0.7 | -14 | 100* | 0.7
Cc1ccc(S(=O)(=O)Nc2cccc3c2CCCC3)cc1 | 34 | 37 | 0.9 | 2 | 54* | 0.9
O=c1cc2c(nn1Cc1ccc(Cl)cc1Cl)-c1ccccc1CC2 | 32 | 76* | 0.8 | 8 | 5 | 0.9
CCOC(=O)c1c(-c2ccc(C)cc2)csc1NC(=O)C1CCCO1 (stereo not drawn) | 16 | 58* | 1 | 8 | 7 | 1
CCCc1nc2oc3c(NCCCN(C)C)ncnc3c2c2c1CCCC2 | -57 | nt | nt | -6 | nt | nt
S=C(Nc1ccccc1)N1CCN(C/C=C/c2ccccc2)CC1 | 14 | 23 | 0.9 | -6 | 39 | 0.9
COC(=O)CC1C(=O)NCCN1C(=O)CSc1nc2ccc([N+](=O)[O-])cc2s1 (stereo not drawn) | -2 | -11 | 1.1 | -7 | 14 | 0.9
SMILES | Calpain2 inh | WT yeast gro inh | PMI activator | Rad51 HR inh | Lmaj promast | PMI act hi M6P
CCN(CC)S(=O)(=O)c1ccc(-c2nnc(SCC(=O)N3c4ccccc4CC3C)n2CC)cc1 (stereo not drawn) | 8 | 0 | 0.8 | -8 | 91* | 0.9
COC(=O)CCSc1cc(NCCOC(C)=O)c([N+](=O)[O-])c2nonc12 | 27 | -1 | 1 | 0 | 84* | 0.6
Cc1ccc(-n2nnnc2SCc2nc3sc(C)c(C)c3c(=O)[nH]2)cc1 | 10 | -8 | 0.9 | -10 | 58* | 1
COc1ccccc1-c1nnc(SC(C(=O)c2c[nH]c3ccccc23)c2ccccc2)n1C (stereo not drawn) | -66 | 2 | 0.8 | -8 | 8 | 0.8
O=C(CN(c1ccc(F)cc1)S(=O)(=O)c1ccc2c(c1)OCCO2)NCc1ccncc1 | 18 | -26 | 0.9 | 1 | 92* | 0.9
CCCc1nc2oc3c(NCCN(C)C)ncnc3c2c2c1CCCC2 | -53 | -1 | 1 | -7 | 101* | 0.9
CCOc1cc(CNc2ccc(S(N)(=O)=O)cc2)cc(Cl)c1OC | -8 | -7 | 1 | 7 | 4 | 1
Cc1ccc(NS(=O)(=O)c2ccc(N3CCN(c4ccc(O)cc4)CC3)c([N+](=O)[O-])c2)c(C)c1 | 13 | 53 | 1 | 14 | 98* | 1.1
Cc1nc(N2CCOCC2)sc1C=O | -11 | -13 | 1 | -2 | -5 | 1
O=C(Nc1ccccc1)c1ccc(Nc2c([N+](=O)[O-])cc([N+](=O)[O-])c3ccccc23)cc1 | -67 | 0 | 1 | nt | 78* | 0.9
COc1cc(/C=N/NC(=O)c2cccc([N+](=O)[O-])c2)ccc1OCc1ccccc1 | 32 | 27 | 1.1 | 5 | -5 | 1.1
COc1ccc(S(=O)(=O)Nc2ccccc2Cl)cc1NC(C)=O | -21 | 0 | 1.1 | 5 | 3 | 1.1
CCCCn1c(=N)n(CC(O)COc2ccccc2)c2ccccc21 (stereo not drawn) | 19 | 33 | 1 | -9 | 55* | 0.9
CCOC(=O)NC(C(Cl)(Cl)Cl)S(=O)(=O)c1ccccc1 (stereo not drawn) | 18 | nt | nt | -1 | nt | nt
Cc1ccccc1N=Nc1c(C)[nH]n(C(N)=S)c1=O | 23 | 61* | 1 | 2 | 53* | 0.9
O=C(Nc1ccc([N+](=O)[O-])cc1)c1nc[nH]c1C(=O)NC1CCCCC1 | -8 | 0 | 1.2 | -8 | 64* | 1.1
COC(=O)CC1c2cc(OC)c(OC)cc2CC(=O)c2cc(OC)c(OC)cc21 (stereo not drawn) | 10 | -3 | 1.5 | 18 | -4 | 2*
Cn1cc(C(=O)c2ccc(Cl)cc2Cl)cc1C(=O)N/N=C(\N)COc1ccc(Cl)cc1Cl | -66 | -5 | 1 | nt | 100* | 1
Cc1cccc(S(=O)(=O)Nc2ccc(-c3cn4ccccc4n3)cc2)c1 | -159 | 1 | 0.9 | -2 | 5 | 0.9
O=C(CN1CCCc2ccccc21)N/N=C/c1ccccc1O | -16 | 9 | 0.9 | -2 | 99* | 1
Cc1ccc(C)c(NC(=S)Nc2ncccc2C)c1 | -9 | 68* | 0.9 | nt | 16 | 0.9
